A selection: hits, their analogues and other compounds. The true share with any hit is near 4.2%.
KCNQ1 pot: potentiators or activators of human KCNQ1 potassium channel | CHO-K1 KCNQ1, thallium flux FluxOR fluorescence; stronger effect = higher value | B-score at 10 µM | 310,000 tested, 0.35% active | AID 2648;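 active = fluorescence ratio B-score, a plate-corrected score, at least three library SD, with initial intensity B-score within 5 SD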
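Test system: CHO-K1 cells stably expressing KCNQ1 / Medium: assay buffer / Also added: depolarizing K+/Tl+ stimulus, K2SO4 and Tl2SO4 each 12.5 mM in 5x stock / Incubation: 90 min dye loading and 20 min compound exposure, both at room temperature / Signal: thallium influx via FluxOR fluorescence, kinetic imaging / Evaluation: B score of baseline-normalized fluorescence ratio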
AI-2 QS modul: modulators of Vibrio harveyi AI-2 quorum sensing system. activity change, % at 7.5 µM. Vibrio harveyi JMH597 AI-2 luminescence/OD600 ratio, 9 h; stronger effect = lower value; strain lacks LuxN and CqsS sensors; 0 = neutral-control median. 300,000 tested, 0.4% active; in the data active = activity change below about -75%, passing the limit was not always enough; inconclusive = no clear call, values can overlap the other calls;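 note: luminescence divided by OD600 gain over 9 h not by final OD600 alone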
hERG protect: compounds protecting human hERG from proarrhythmic drug block | Q12809 | CHO-hERG, FluxOR thallium flux, dofetilide IC70 present | activation (rescue from dofetilide block), less the hit threshold, % at 10 µM | 310,000 tested, 0.51% active | AID 1511;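 active = activation above the mean of controls blocked by dofetilide plus 5 SD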;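 note: thallium influx through hERG after potassium depolarization seen as dye fluorescence rise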
Mot1-301 SUMO: blocks SUMOylation pathway, rescuing yeast Mot1-301 growth; S. cerevisiae Mot1-301 growth rescue, ATP luminescence, 38.5C; percent above DMSO median, 100 means doubled; growth rescue, % at 18.8 µM; 320,000 tested, 1% active; AID 2716;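 active = every valid replicate shows activation above 250% relative to neutral control wells; inactive = the rest, any valid replicate at or below 250%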;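 note: OY570 slx delta 5 strain wells were the positive control but not used for scaling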
KCNQ1 block: blocks the human KCNQ1 potassium channel | P51787 | CHO-K1 KCNQ1, FluxOR thallium flux fluorescence; stronger effect = higher value | B-score at 10 µM | 310,000 tested, 1.3% active;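 active = compounds whose thallium flux B-score, printed positive for inhibition, exceeds three library SD while starting fluorescence stays within three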;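 note: channel opened by potassium depolarization with thallium stimulus after 20 min compound exposure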
KCC2 mod: modulates chloride dependent transport by human KCC2. AID 1456. KCC2 cells, thallium flux FluoZin-2 fluorescence. B-score of Tl+ flux slope (higher = more flux/activation; lower = inhibition) at 10 µM. Q9H2X9. 190,000 tested, 2.2% active;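 active = thallium flux slope and its plate-corrected score both differing from the plate sample mean at a set confidence after two filtering rounds, in either direction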;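 note: slope of fluorescence scaled to starting intensity during 10 to 20 s after thallium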
Target sequence (Q9H2X9 whole entry, looked up): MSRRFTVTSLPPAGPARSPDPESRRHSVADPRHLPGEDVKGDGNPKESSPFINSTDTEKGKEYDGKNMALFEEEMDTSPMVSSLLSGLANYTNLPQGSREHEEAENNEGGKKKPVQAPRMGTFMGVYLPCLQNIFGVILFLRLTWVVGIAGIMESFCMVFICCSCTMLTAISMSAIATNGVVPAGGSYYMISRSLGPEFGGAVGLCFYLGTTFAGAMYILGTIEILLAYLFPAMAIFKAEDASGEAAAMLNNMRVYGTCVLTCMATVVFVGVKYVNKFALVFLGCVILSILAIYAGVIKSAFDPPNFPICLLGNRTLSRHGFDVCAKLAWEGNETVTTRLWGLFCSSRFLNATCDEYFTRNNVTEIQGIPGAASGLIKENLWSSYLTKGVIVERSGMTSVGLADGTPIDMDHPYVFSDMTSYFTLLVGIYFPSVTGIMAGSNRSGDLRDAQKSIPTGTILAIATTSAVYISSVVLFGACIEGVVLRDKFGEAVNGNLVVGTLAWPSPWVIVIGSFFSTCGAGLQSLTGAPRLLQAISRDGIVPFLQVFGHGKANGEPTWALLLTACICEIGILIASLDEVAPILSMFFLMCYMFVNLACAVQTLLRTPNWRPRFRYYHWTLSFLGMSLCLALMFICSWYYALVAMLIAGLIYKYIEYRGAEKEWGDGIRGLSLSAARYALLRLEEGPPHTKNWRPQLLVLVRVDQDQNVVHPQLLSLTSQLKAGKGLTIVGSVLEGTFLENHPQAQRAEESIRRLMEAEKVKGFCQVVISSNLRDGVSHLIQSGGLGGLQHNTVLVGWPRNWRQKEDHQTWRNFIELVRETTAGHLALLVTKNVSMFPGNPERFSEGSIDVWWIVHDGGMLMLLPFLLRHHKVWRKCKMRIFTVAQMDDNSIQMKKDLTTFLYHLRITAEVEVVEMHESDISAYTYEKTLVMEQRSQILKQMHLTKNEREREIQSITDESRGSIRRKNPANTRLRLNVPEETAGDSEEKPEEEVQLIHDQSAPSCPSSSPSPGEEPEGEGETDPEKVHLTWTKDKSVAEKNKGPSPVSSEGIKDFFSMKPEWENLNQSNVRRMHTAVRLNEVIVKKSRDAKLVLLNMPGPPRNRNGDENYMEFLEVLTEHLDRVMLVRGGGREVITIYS
Mot1 SUMO dose: inhibits SUMO pathway, affecting Mot1-301 yeast growth | shares compounds with Mot1-301 SUMO | AID 493004 | S. cerevisiae Mot1-301 galactose growth, ATP luminescence, 24 h; -100 = growth of slx-deleted rescue strain | growth activity, percent, % at 42 µM | 2,300 tested, under 10 active;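 active = Signal drops as the depositor expects, and the fitted half-maximal dose is no more than ten times the top valid tested dose; inconclusive = Poor fit, or a flat curve whose signal drops by 30% to 70%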;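 note: more negative values mean stronger growth rescue toward the control strain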
* = called active by the depositor; i = inactive; ? = inconclusive; . = no result given; + = active, no number; ! = repeats disagree.

SMILES	KCNQ1 pot	AI-2 QS modul	hERG protect	Mot1-301 SUMO	KCNQ1 block	KCC2 mod	Mot1 SUMO dose
CCOC(=O)c1cnc2c(C)c(Cl)ccc2c1N1CCOCC1	i	9.6	-3.5	828.0*	i	.	0.7
Cc1c(Cl)cccc1NC(=S)NN1CCOCC1	i	44.5	-10.5	-6.7	i	.	.
CC(=C/c1ccccc1)/C=N/n1c(C)n[nH]c1=S	i	16.0	-2.4	-5.8	i	.	.
COc1ccccc1NS(=O)(=O)c1cc(Cl)ccc1OC	i	-6.0	-12.0	442.4*	i	1.35	0.9
C=C1C(=O)O[C@H]2C[C@]3(C)C([C@@H](OC(=O)/C(C)=C/C)[C@H]12)[C@](C)(O)CC[C@H]3O (stereo not given in full)	i	3.6	-4.0	1.1	i	.	.
COC(=O)Oc1ccc(/C=N/NS(=O)(=O)c2ccccc2)cc1OC	i	29.0	-9.6	626.6*	i	.	-0.1
CC(=O)c1ccc(N2CCN(CC(=O)Nc3cc(C)on3)CC2)cc1	i	27.1	0.8	483.1*	i	0.0447	0.7
O=c1oc2cc(O)ccc2cc1S(=O)(=O)c1ccccc1	i	68.7	-9.1	15.3	i	.	.
O=C(COc1ccc(F)cc1)Nc1nnc(S(=O)(=O)N2CCCC2)s1	i	3.8	-7.2	-1.9	i	.	.
O=C(O)CSc1nnnn1-c1ccccc1	i	32.8	-8.5	-1.7	i	-0.643	.
COc1ccccc1C(=O)NCCNc1ccc([N+](=O)[O-])cc1Cl	i	29.5	-1.0	455.9*	i	.	-0.7
CC1CCN(C(=O)C(=O)Nc2sc3c(c2C(N)=O)CC(C)(C)OC3)CC1	i	20.9	-2.0	7.1	i	.	.
COC(=O)c1ccc(NC(=O)c2ccc(NS(=O)(=O)c3cccc4cccnc34)cc2)cc1	i	13.3	0.2	-13.6	i	.	.
O=C(/C(=N\Nc1ccc(Br)cc1)Sc1nnnn1-c1ccccc1)c1ccccc1	i	9.1	-6.8	739.3*	i	2.16	0.3
CCN(CC)c1ccc2c(C)c(CN3CCOCC3)c(=O)oc2c1	i	17.6	-17.2	+	i	-0.16	-0.6
CCOC(=O)CN(C(=O)CSc1nnc(COc2ccc(OC)cc2)n1C)c1ccccc1	i	8.0	-12.4	-10.1	i	0.205	.
CC1C(=O)CC(c2ccccc2)N(C)C1c1ccccc1 (stereo not given)	i	27.0	-7.7	536.6*	i	0.56	0.4
CCN(CC)CCNc1ncnc2c1[nH]c1ccc(OC)cc12	i	15.3	-10.8	+	i	.	1.4
CCCCC(=O)NC(=S)Nc1cccc(C(=O)O)c1	i	19.5	-5.8	+	i	0.395	-0.4
COCC(=O)Nc1c(C(=O)Nc2ccc3c(c2)OCO3)oc2ccccc12	i	22.6	-7.3	414.9*	i	.	-0.5
COC(=O)c1ccc(NC(=O)CCN2CCN(c3ccccc3)CC2)cc1	i	22.6	-3.2	519.5*	i	-1.51	0.1
CCCCn1c(=O)[nH]c(=O)c2c1nc(COc1ccc(C#N)cc1)n2CCC	i	6.8	-1.4	404.5*	i	.	0.6
CC(C)CNC(=O)CN1c2cccc3cccc(c23)S1(=O)=O	i	19.5	-7.2	-7.8	i	.	.
CC(=O)Nc1c(C(=O)Nc2ccc3c(c2)OCO3)oc2ccccc12	i	10.9	0.5	146.8	i	.	.
N#CCCN(Cc1cccnc1)C(=O)Nc1cccc(Cl)c1	i	20.7	-3.7	+	i	0.0264	0.3
SMILES	KCNQ1 pot	AI-2 QS modul	hERG protect	Mot1-301 SUMO	KCNQ1 block	KCC2 mod	Mot1 SUMO dose
CC(C)(C)C1c2[nH]c3ccccc3c2CCN1Cc1cccc(OCCO)c1 (stereo not given)	i	26.7	-12.3	710.1*	i	0.864	0.4
CC(C)(O)C(=O)NNC(=S)Nc1ccc(F)c(Cl)c1	i	10.9	-16.8	24.2	i	i	.
O=C(NC(=S)NNC(=O)c1ccccc1O)c1cccc([N+](=O)[O-])c1	i	29.6	0.2	368.2*	i	.	-0.4
CC(Sc1nnc2ccccn12)C(=O)Nc1ccc(Cl)cn1 (stereo not given)	i	19.2	-3.6	-0.1	i	.	.
O=C(CSc1ccc(Br)cc1)Nc1ccccc1N1CCOCC1	i	24.0	-1.8	722.4*	i	.	-0.3
Cc1cccc(N2C(=O)/C(=C/c3cccnc3)SC2=S)c1	i	8.2	-6.3	938.5*	i	0.846	0.2
CCCCN(C)C(=O)c1cc2c(Cl)nc3ccccc3c2s1	i	0.4	-10.5	433.1*	i	.	-0.4
O=C(NCCCN1CCCC1=O)C1CCC(CNS(=O)(=O)c2ccc(Cl)cc2)CC1 (stereo not given)	i	31.2	-8.2	-3.5	i	.	.
CC(NC(=O)c1cccs1)c1ccc(Br)cc1 (stereo not given)	i	4.0	-2.5	799.5*	i	.	-0.1
Cc1[nH]oc(=O)c1N=Nc1ccccc1	i	24.1	-5.5	465.2*	i	0.0738	0.5
O=C(c1ccc2ccccc2c1)C1CCCN(S(=O)(=O)c2cccnc2)C1 (stereo not given)	i	24.3	-24.2	312.1	i	-2.54	.
Cn1nc(C(C)(C)C)c([N+](=O)[O-])c1C(=O)Nc1ccccc1	i	15.8	-9.8	586.4*	i	-1.04	-0.4
Cc1ccccc1CS(=O)(=O)CCC(=O)NCc1ccccn1	i	4.5	-1.9	-12.3	i	.	.
Cc1cc(F)ccc1S(=O)(=O)N(CC(=O)N1CCOCC1)CC(=O)N1CCOCC1	.	.	.	-14.3	.	.	.
O=C1N=C(N2CCOCC2)S/C1=C\c1cccnc1	i	10.4	-9.9	753.4*	i	-0.182	0.8
COc1ccccc1NC(=O)Nc1ccc(Cl)c(S(=O)(=O)Nc2ccccc2OC)c1	i	20.5	-4.7	389.6*	i	-0.728	0.3
Cc1cc(=O)n(CC(=O)NCCN2CCOCC2)c2c1c(C)nn2-c1ccccc1	i	6.3	-7.6	10.7	i	.	.
Oc1ccc(Nc2nc(NCC3CCCO3)c3ccccc3n2)cc1 (stereo not given)	i	7.2	-16.9	.	i	-2.03	.
CN(CC(=O)Nc1cccc(S(=O)(=O)NC2=NCCC2)c1)Cc1ccccc1Cl	.	.	.	-5.4	.	.	.
O=C(Nc1ccc(F)cc1)C1CCCN(C2=NS(=O)(=O)c3ccccc32)C1 (stereo not given)	.	.	.	8.5	.	.	.
O=C(O)C1CCCN1C(=O)c1cncc(Br)c1 (stereo not given)	i	39.6	-0.2	+	i	.	1.0
